Bioassay records as filed in PubChem.
Most compounds without a hit are left out; they make up all but 1.5% or so of the library.
Hck-Nef inh = inhibitors of human Hck kinase activated by Nef; P08631; inhibition, % at 20 µM; AID 463187; Recombinant Hck-YEEI plus Nef, Z-Lyte FRET kinase assay; 220,000 tested, 0.68% active;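 active = Hck-Nef kinase inhibition above about 50%, limit read from the data; inactive = inhibition below that limit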;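 note: 0% = DMSO with Hck plus Nef and 100% = Hck alone without Nef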
Target sequence (P08631 whole entry, looked up): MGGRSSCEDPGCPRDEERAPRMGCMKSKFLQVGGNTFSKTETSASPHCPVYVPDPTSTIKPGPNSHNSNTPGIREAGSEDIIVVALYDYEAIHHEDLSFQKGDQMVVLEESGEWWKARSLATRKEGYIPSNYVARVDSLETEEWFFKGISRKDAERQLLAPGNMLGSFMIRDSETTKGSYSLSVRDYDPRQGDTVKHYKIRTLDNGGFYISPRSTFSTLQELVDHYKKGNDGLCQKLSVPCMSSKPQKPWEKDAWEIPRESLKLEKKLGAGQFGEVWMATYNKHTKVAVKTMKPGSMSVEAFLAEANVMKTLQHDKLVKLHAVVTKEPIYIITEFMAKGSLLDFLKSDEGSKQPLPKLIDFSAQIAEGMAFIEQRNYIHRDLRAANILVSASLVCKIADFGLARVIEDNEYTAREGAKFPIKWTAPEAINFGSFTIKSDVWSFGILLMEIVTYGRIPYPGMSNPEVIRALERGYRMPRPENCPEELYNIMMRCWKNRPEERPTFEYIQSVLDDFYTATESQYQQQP
RanGTP-Impb inh = inhibitors of RanGTP-importin-beta interaction, primary screen, biochemical, FRET, CFP-Ran, YFP-importin-beta, homogeneous; cell-free CFP-Ran/YFP-importin-beta FRET ratio; inhibition, % (test concentration not listed); 300,000 tested, 1.1% active; AID 2216;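 active = more than half of the replicate wells show a fall in the fluorescence ratio signal beyond about 16%, limit read from the data, passing the limit was not always enough; inconclusive = exactly half of the replicate wells pass the set limit; inactive = fewer than half of replicates pass the limit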;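 note: 0% = DMSO wells and 100% = Ran loaded with GDP instead of GTP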
CaV13 ICDI inh = Primary screen for inhibitors of IQ motif and Ca2+-dependent inactivation inhibitor domain binding in CACNA1D, Förster resonance energy transfer in living cells, …; HEK cells, CFP/YFP FRET ICDI-IQ, plate reader, 10 min; percent FRET-ratio fall versus neutral wells; 340,000 tested, 0.098% active; inhibition, % at 12.3 µM;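 active = mean replicate inhibition of at least 30% and at least 1% of replicates passing that level; inconclusive = only one of the two criteria is met; inactive = neither criterion is met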;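 note: 0% = median of the neutral control wells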
Runt-CBFb FRET = inhibitors of human RUNX1 Runt domain binding to CBFb | AID 1496 | 220,000 tested, 0.46% active | Q01196+Q13951 | Cerulean-Runt/Venus-CBFb FRET ratio 530/480, 1 h | inhibition, % at 20 µM;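 active = inhibition over about 50% at 20 µM in the single-dose screen, limit read from the data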;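 note: 0% = DMSO wells and 100% = excess unlabeled CBFb competitor control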
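System: Cerulean-labeled Runt domain protein | Quantity: 100 nM of each labeled protein | Schedule: 1 h compound exposure, room temperature | Detection: Fluorescence energy transfer, 422 nm excitation, 530/480 nm emission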
Runt-SMMHC FRET = Runt domain-CBFb-SMMHC interaction inhibition; Q01196+Q13951; Cerulean-Runt/Venus-CBFb-SMMHC FRET ratio 530/480, 1 h; inhibition, % at 20 µM; 220,000 tested, 0.74% active;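 active = mean inhibition across duplicate retests at 20 µM reaching about 50%, limit read from the data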;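 note: 0% = DMSO wells and 100% = wells with excess untagged CBFb-SMMHC; inhibitors lower the FRET ratio by blocking Runt binding to CBFb-SMMHC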
An asterisk follows results filed as active; ? = inconclusive; . = no result given.

SMILES	Hck-Nef inh	RanGTP-Impb inh	CaV13 ICDI inh	Runt-CBFb FRET	Runt-SMMHC FRET
CC(=O)c1c(N2CCN(c3ccccc3)CC2)nc(=S)n(-c2ccccc2)c1C	0	2	-5	-1	-38
COc1ccc(OC)c(C2CC(=O)C(C)C(c3cc(OC)ccc3OC)N2)c1 (stereo unspecified)	0	11	-5	2	-1
COc1ccccc1CNC(=O)c1ccncc1	.	23*	-4	.	.
Cc1cccn2c(=O)c3cc(C(=O)NCc4cccnc4)c(=N)n(C)c3nc12	.	.	.	98*	74*
O=C(Nc1ccc(Cl)cc1)OCCN1CCOCC1	.	.	-8	.	.
CCOc1ncccc1C(=O)OCC(=O)Nc1ccc(S(=O)(=O)N2CCOCC2)cc1	0	-3	-4	-1	-1
CSCC(C)N1CCC(Oc2cccc(C(=O)NCc3ccccn3)c2)CC1 (stereo unspecified)	.	30*	-11	.	.
N#Cc1c(-c2ccco2)cc(C2CC2)nc1SCC(=O)c1ccccc1	3	-1	-9	6	-7
CC(=O)C(/C=N/c1ncc(C(F)(F)F)cc1Cl)=C(\C)O	20	22*	6	-1	-1
N=c1c2c(n(Cc3cccc(Cl)c3)c3c1CCC3)CCCC2	6	-1	-6	1	0
N=c1sc2ccccc2n1-c1ccccc1	1	35*	-4	3	14
CCCCn1nc(NC(=O)COC)c2cc3cc(OC)ccc3nc21	.	99*	9	.	.
Cc1cccc(-c2cc(C(=O)Nc3ccc4c(c3)OCCO4)c3ccccc3n2)c1	2	3	0	-2	-7
Cc1ccc(OCCCN2C(=O)C(=O)c3cccc(C)c32)cc1	2	0	.	-4	-2
COc1cccc(NC(=O)c2cc3c(=O)n4ccccc4nc3n(CC(C)C)c2=N)c1	3	5	-7	2	12
CCOc1ccc(NC(=O)CN(C)C(=O)c2ccc3[nH]c4c(c3c2)CC(C)CC4)cc1OCC (stereo unspecified)	.	3	-6	.	.
Nc1ccc(C#Cc2ccc3c(=O)c4ccccc4oc3c2)cc1	.	-29	106*	.	.
COC(=O)C(NC(=O)CCc1c(C)nc2ncnn2c1C)C(C)C (stereo unspecified)	0	2	-5	-1	-4
COc1ccc2nc(N3CCCC3)c(C#N)cc2c1	2	1	.	60*	.
Cc1cc(/C=C2\SC(=S)NC2=O)c(C)n1-c1ccccc1	53*	9	-4	26	17
COc1ccc(/C=N/n2c(-c3n[nH]c4c3CCC4)n[nH]c2=S)c(OC)c1OC	-145	-1	-17	14	14
COc1ccccc1N1CCN(C(=O)/C=C/c2cccc([N+](=O)[O-])c2)CC1	4	-2	-5	-1	-9
CC12CCC(C(=O)NCc3ccccc3Cl)(C(Br)C1=O)C2(C)C (stereo unspecified)	6	5	-19	-4	-8
N#CC1=C(N)SC(N)=C(C#N)C1c1ccoc1	20	40*	.	13	-28
CC(C)(C)c1ccc(/C=C(\C#N)C(=O)Nc2ccccn2)cc1	.	-2	-15	.	.
SMILES	Hck-Nef inh	RanGTP-Impb inh	CaV13 ICDI inh	Runt-CBFb FRET	Runt-SMMHC FRET
N#Cc1ccc(CN2CCN(C(=O)c3cn(Cc4ccccc4)nc3-c3cccnc3)CC2)cc1	.	.	-4	.	.
CC1CCC/C(=N/NC(=O)c2ccccc2-n2cccc2)C1 (stereo unspecified)	1	5	-2	-1	-2
O=c1cc(N2CCCCC2)nc2n1CCCS2	0	159*	-7	-1	0
Cc1cc2nc(=O)c(/C=C3\C=Nc4ccccc43)c(N)n2o1	-2	47*	-9	-5	-45
CCn1nc(NC(=O)Cc2ccc(OC)cc2)c2cc3cccc(C)c3nc21	23	24*	-8	82*	82*
CCN1/C(=C2/SC(=S)N(NC(C)=O)C2=O)Sc2ccc(OC)cc21	.	34*	-5	.	.
COC(=O)C1=C(C)NC2=C(C(=O)C(C(=O)OC)C(c3ccc(OC)cc3)C2)C1c1ccccn1 (stereo unspecified)	23	12	-5	35	70*
CCn1c(=N)c(C(=O)OC)cc2c(=O)n3ccccc3nc21	.	.	.	27	40
O=C1/C(=C/c2ccco2)Oc2c1ccc(O)c2CN1CCCCC1	1	-62	-20	11	-35
Cc1ccc(S(=O)(=O)n2nc(OC(=O)c3ccccc3C)cc2N)cc1	.	-3	-3	.	.
O=C(O)CCN(CCC(=O)O)c1nnc(SCc2ccccc2)s1	-20	0	-4	3	-7
CCOC(=O)N1CCN(Cc2cn[nH]c2-c2cccc3ccccc23)CC1	19	-5	2	0	0
Nc1c(C(=O)NCc2ccco2)c2nc3ccccc3nc2n1CCc1ccccc1F	35	50*	-3	30	.
Cc1cccc(NC(=O)CN2C(=O)S/C(=C\c3cccn3-c3cccc(C(=O)O)c3)C2=O)c1	72*	0	-27	-1	1
Oc1ccc(CCNc2c3ccccc3nc3ccccc23)cc1O	.	103*	-3	.	.
CCN1CC=C2C(C#N)=C(N)C(C#N)(C#N)C(CCc3ccccc3)C2C1 (stereo unspecified)	17	.	1	108*	38
Fc1ccc(CNc2nc(-c3ccco3)cc(C(F)(F)F)n2)cc1	5	58*	-5	6	-17
O=S(=O)(Nc1nc2ccccc2nc1Nc1ccc(N2CCOCC2)cc1)c1cc(Cl)ccc1Cl	-1	37*	-43	2	-7
Cc1ccc(/C=C2\Oc3c(ccc(O)c3CN3CCN(CCO)CC3)C2=O)cc1	0	35*	-19	3	90*
CCCn1c(=N)c(C(=O)NC2CCCC2)cc2c(=O)n3cccc(C)c3nc21	187*	198*	27	5	83*
COc1ccc(-c2cc3nc(C)cc(NCCO)n3n2)cc1	2	1	.	-3	4
CC(C)(C)c1ccc(C2=CC(c3ccccc3F)n3ncnc3N2)cc1 (stereo unspecified)	.	25*	-7	.	.
Cc1ccc(C(=O)/C=C/c2c[nH]c3ccccc23)cc1	1	54*	-4	10	5
Cc1ccc(S(=O)(=O)N2CCC(C(=O)NCCCN3CCCC3=O)CC2)cc1C	.	5	.	.	.
N#C/C(=C\c1ccc(Cl)cc1)c1nc2ncccc2[nH]1	4	36*	.	17	34
